The record followed here is ChEMBL document CHEMBL2057143, “Identification of a class of novel tubulin inhibitors” (J Med Chem, 2012).

The source made the active and inactive calls. The rule behind the calls is not given here.

Assay [1] addresses T1, Tubulin (Homo sapiens) (UniProt P68371+Q9H4B7+P0DPH7+P68366+Q13509+Q71U36+P04350+Q3ZCM7+P07437+P68363+Q9BQE3+Q6PEY2+Q13885+Q9BVA1+Q9BUF5). Put plainly: Inhibition of tubulin polymerization in human SKBR3 cells assessed as microtubule disorganization at 0.5 to 1 uM after 24 hrs by fluorescence microscopic analysis. Type of assay: cell-based. The note with it: SK-BR-3. The method in brief: (§1)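 SKBR-3 cells in chamber slides were grown to 70% confluence, then treated with 0.5 or 1 μM compound for 12 and 24 h; untreated cells and 0.05 μM nocodazole served as controls. Cells were fixed in 4% paraformaldehyde, permeabilized with 0.2% Triton X-100 and blocked with 2% goat serum. They were stained with biotinylated anti-tubulin (1:200, overnight 4 °C) plus Alexa Fluor 488 streptavidin and imaged by fluorescence microscopy.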

For assay [2], the target named is T1, Tubulin (Homo sapiens). Briefly: Inhibition of tubulin polymerization in human SKBR3 cells assessed as decrease in microtubule density at 0.5 to 1 uM after 24 hrs by fluorescence microscopic analysis. Type of assay: cell-based. The note with it: SK-BR-3. The method in brief:
as §1

Assay [3] is filed under the species Bos taurus. Briefly: Inhibition of bovine brain tubulin polymerization after 20 mins by spectrophotometric analysis.
For assay [4], the target named is T1, Tubulin (Homo sapiens). Briefly: Inhibition of tubulin polymerization in human SKBR3 cells assessed as microtubule disorganization at 0.5 to 1 uM after 12 hrs by fluorescence microscopic analysis. The assay is classed as cell-based. To be noted: SK-BR-3. A digest of the protocol:
as §1

The target in assay [5] is T1, Tubulin (Homo sapiens). Put plainly: Inhibition of tubulin polymerization in human SKBR3 cells assessed as decrease in microtubule density at 0.5 to 1 uM after 12 hrs by fluorescence microscopic analysis. Type of assay: cell-based. To be noted: SK-BR-3. A digest of the protocol:
as §1

The test system of assay [6] is SK-BR-3. Briefly: Growth inhibition of human SKBR3 cells after 48 hrs by MTT assay. The assay is classed as functional, cell-based. To be noted: SK-BR-3, 48 h. A digest of the protocol: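 Cells were seeded for 24 h, then exposed to a range of compound concentrations (DMSO ≤0.1% final) for 48 h. MTT (0.5 mg/mL) was added for 2 h, formazan was dissolved in DMSO and A570 read. Six replicates; IC50 from nonlinear regression.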
On the technique in general: Formazan colour is commonly taken as a measure of viable cells.

Assay [7] addresses Heat shock protein beta-1 (Homo sapiens) (UniProt P04792). Put plainly: Induction of Hsp27 phosphorylation in human SKBR3 cells at 50 to 100 nM after 24 hrs by SDS-PAGE analysis. Type of assay: cell-based. To be noted: SK-BR-3. A digest of the protocol: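 SKBR-3 cells were treated for 24 h with 50 and 100 nM nocodazole, with compound or KRIBB3 run alongside. Lysates (50 μg protein) were separated on 12% SDS-PAGE and transferred to PVDF. Membranes were blocked 1 h and probed for pSer78 Hsp27, with total Hsp27 and actin as loading controls, then detected by HRP secondary and ECL.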

The target is the same in assay [8]. Put plainly: Inhibition of Hsp27 phosphorylation in human SKBR3 cells at 0.5 to 1 uM after 24 hrs by Western blot analysis. The note with it: SK-BR-3. (In western blotting, separated proteins are transferred to a membrane and probed.)
Assay [9] shares this target. Briefly: Binding affinity to pure Hsp27 in human SKBR3 cell lysate at 2 uM after 1 hr by Western blot analysis. The note with it: SK-BR-3.
Assay [10] concerns SK-BR-3. Briefly: Binding affinity to pure beta-tubulin in human SKBR3 cell lysate at 25 to 50 uM after 1 hr by Western blot analysis. The assay is classed as cell-free. The method in brief:
(§2)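 Pure proteins, 10 μM bovine brain tubulin or recombinant Hsp27, were tested in separate experiments. Each was incubated with 2 μM biotinylated probe for 1 h at room temperature, then with neutravidin resin for 30 min. After five washes with binding buffer, bound protein was eluted twice with buffer containing compound at 25 and 50 μM. Eluates and resin were denatured, run on SDS-PAGE, transferred to PVDF and probed with α-/β-tubulin or Hsp27 antibodies.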

The species entered for assay [11] is Bos taurus. Briefly: Binding affinity to bovine brain tubulin at 2 uM after 1 hr by SDS-PAGE analysis in preincubated with 10 uM colchicine. The method in brief: (§3)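 Bovine brain tubulin (10 μM) was preincubated with 10 μM colchicine or paclitaxel for 1 h at room temperature. It was then incubated with 2 μM biotinylated probe in binding buffer for 1 h at room temperature and loaded onto a neutravidin resin column for 30 min. The resin was washed five times with binding buffer, then twice with buffer containing compound (25, 50 μM). Eluates and resin were analysed by SDS-PAGE and Western blot with tubulin antibody.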

Assay [12] concerns the target Heat shock protein beta-1 (Homo sapiens) (UniProt P04792). Briefly: Binding affinity to Hsp27 in human SKBR3 cell lysate at 25 uM after 30 mins by mass spectrometric analysis. Type of assay: cell-free. To be noted: SK-BR-3. A digest of the protocol: (§4)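 SKBR-3 cells (1.0 × 10^7) were lysed in NP-40 buffer with protease inhibitors and sonicated. Lysate was incubated with biotinylated probe (25 μM final) for 1 h at room temperature, then with neutravidin resin for 30 min. After five binding-buffer washes, bound proteins were eluted with buffer containing compound at 25 and 50 μM. Resin was boiled in SDS buffer. Samples were run on SDS-PAGE and silver-stained; bands were trypsin-digested in-gel and analysed by LC-QTOF/MS.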

Assay [13] deals with SK-BR-3. Put plainly: Binding affinity to pure alpha-tubulin in human SKBR3 cell lysate at 25 to 50 uM after 1 hr by Western blot analysis. Type of assay: cell-free. The method in brief:
as §2

The test system of assay [14] is SK-BR-3. Briefly: Binding affinity to beta-tubulin in human SKBR3 cell lysate at 25 uM after 30 mins by mass spectrometric analysis. Type of assay: cell-free. A digest of the protocol:
as §4

Assay [15] has as its target Heat shock protein beta-1 (Homo sapiens) (UniProt P04792). Briefly: Binding affinity to pure Hsp27 in human SKBR3 cell lysate at 25 to 50 uM after 1 hr by Western blot analysis. To be noted: SK-BR-3. Type of assay: cell-free. The method in brief:
as §2

The species named for assay [16] is Bos taurus. Briefly: Binding affinity to bovine brain tubulin at 2 uM after 1 hr by SDS-PAGE analysis in preincubated with 10 uM paclitaxel. A digest of the protocol:
as §3

For assay [17], the system named is SK-BR-3. Put plainly: Binding affinity to alpha-tubulin in human SKBR3 cell lysate at 25 uM after 30 mins by mass spectrometric analysis. Type of assay: cell-free. The method in brief:
as §4

Chain of Heat shock protein beta-1 (Homo sapiens) (P04792 whole entry): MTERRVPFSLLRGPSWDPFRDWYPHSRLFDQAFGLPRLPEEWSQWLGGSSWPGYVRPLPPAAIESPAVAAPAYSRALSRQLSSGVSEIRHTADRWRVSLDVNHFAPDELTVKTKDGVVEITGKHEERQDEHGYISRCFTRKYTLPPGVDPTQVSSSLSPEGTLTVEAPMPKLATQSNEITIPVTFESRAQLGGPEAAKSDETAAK

For `Cc1ccc(C)c(COc2cc(NC(=O)c3ccc4c(c3)OCO4)ccc2N(C)S(C)(=O)=O)c1`, the inhibition result on Tubulin (Homo sapiens) [1], on Tubulin (Homo sapiens) [2], on Tubulin (Homo sapiens) [4] and at Tubulin (Homo sapiens) [5] was “Active” in each case. Moreover, the inhibition entry in the assay filed under Bos taurus [3] is “Dose-dependent effect”.
Usually IC50 stands for the concentration that gives 50% inhibition. Consider `CN(c1ccc(NC(=O)c2ccc3c(c2)OCO3)cc1OCc1ccccc1)S(C)(=O)=O`, for which half-maximal inhibition in the assay with SK-BR-3 [6] (IC50) was put at 62.9 µM.
On the same count and under the same terms, to `Cc1ccc(C)c(COc2cc(NC(=O)Cc3ccccc3)ccc2N(C)S(C)(=O)=O)c1` belongs 121 µM.
`COC(=O)Nc1nc2cc(C(=O)c3cccs3)ccc2[nH]1`: the result in [7] was Active.
With `CCc1cc(-c2oncc2-c2ccc(OC)cc2)c(O)cc1OC`, in [8], the inhibition result was “Active”. In addition, the result in [9] was Active.
Consider `Cc1ccc(C)c(COc2cc(NC(=O)c3ccc4c(c3)OCO4)ccc2N(CCCCCCNC(=O)CCCC[C@H]2SC[C@H]3NC(=O)N[C@H]32)S(C)(=O)=O)c1`, for which the outcome (with SK-BR-3 [10]; in [12]; in the assay with SK-BR-3 [13]; in the assay with SK-BR-3 [14]; in assay [15]; in the assay listed under Bos taurus [16]) was Active. Moreover, the result in the assay with SK-BR-3 [17] was Active. Besides, in the assay listed under Bos taurus [11], the result was inactive. Further, in the assay on SK-BR-3 [6], the IC50 was 2 µM.
